According to ChEMBL document CHEMBL4261577, “CureCuma-cationic curcuminoids with improved properties and enhanced antimicrobial photodynamic activity” (Eur J Med Chem, 2018):
Calls of active or inactive are those of the source. No cut-off for these calls is given here.

Experiments:
[1] = n-Octanol/sorensen buffer partition coefficient, log D of compound at 50 uM at pH 7 after 10 mins by shake-flask method; type: physicochemical
Outline: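 Shake-flask at 25 °C: 50 µM photosensitizer in 10 mM Sörensen buffer pH 6.8 vigorously mixed with equal volume n-octanol for 10 min, phases separated by centrifugation; aqueous-phase absorbance before and after partitioning gives the coefficient.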

[2] = Induction of reactive oxygen species formation assessed as singlet oxygen quantum yield at 2 uM measured over 20 mins by luminescence assay; type: functional; conditions: in the assay text read “over 50 secs” for “over 20 mins”
Outline: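 Singlet oxygen luminescence at 1270 nm from a 2 µM solution compared against TMPyP (0.5 µM) as reference, relating absorbed energy to emission; excitation at 405 nm with a tunable laser at 107, 162, 255 and 283 mW for 50 s each.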

[3] = Photodegradation of compound in water at 10 uM in presence of LED illumination at 5.6 J/cm'2 for 10 mins by UV/VIS/NIR spectrometer; type: physicochemical; conditions: read-out: Drug degradation
Outline: (§1)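 10 µM in water in a 1 cm quartz cuvette, illuminated at 435 nm with the bacterial-testing LED (9.4 mW/cm²); absorption spectra taken at set time intervals, chromophore band 380–460 nm followed; half-life from extrapolation.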

[4] = Drug level in 0.1 M phosphate buffer treated with curcumin at pH 7.2 at 37 degC after 30 mins by HPLC method; type: physicochemical; conditions: pH 7.2, 0.5 h
[5] = Stability of compound in diluted HCl at 50 uM after 4 hrs by UV-Vis spectrophotometric method; type: physicochemical; conditions: buffer
Outline: (§2)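 UV-Vis spectra recorded after 4 h incubation in buffer solutions at different pH values, acidic down to pH 2 and alkaline above pH 10.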

[6] = Photodegradation of compound in water at 10 uM in presence of LED illumination at 16.9 J/cm'2 for 30 mins by UV/VIS/NIR spectrometer; type: physicochemical; conditions: read-out: Drug degradation; outline: as §1
[7] = Aggregating behavior of compound up to 1 mM by UV-Vis spectroscopic analysis; type: physicochemical
Outline: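 UV-Vis absorption spectra in H2O over 100–1000 µM; dimerization judged from spectral changes within error margins.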

Escherichia coli [8] = assay: Dark toxicity in Escherichia coli ATCC 25922 assessed as decrease in viable cells at 50 uM relative to control; type: organism-based; conditions: in vivo
Outline: (§3)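 E. coli ATCC25922 prepared as for phototoxicity (2 h subculture, DPBS resuspension), incubated with photosensitizer at 37 °C, 175 rpm, but kept in foil-wrapped plates without illumination; CFU counted from serial dilutions on Todd-Hewitt/yeast extract agar after overnight 37 °C, compared against untreated, unilluminated control; three biological replicates.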

[9] = Stability of compound in diluted NaOH at 50 uM after 4 hrs by UV-Vis spectrophotometric method; type: physicochemical; outline: as §2
Escherichia coli [10] = assay: Dark toxicity in Escherichia coli ATCC 25922 assessed as decrease in viable cells at 10 uM; type: organism-based; conditions: in vivo; outline: as §3
Staphylococcus aureus = assay: Photodynamic antibacterial activity against Staphylococcus aureus ATCC 25923 assessed as CFU log reduction at 50 uM irradiated for 5 mins in presence of blueV lamp irradiation at 5.3 J/cm2 and measured after 24 hrs; type: functional
Outline: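 S. aureus ATCC25923 grown aerobically at 37 °C in Mueller-Hinton broth, pelleted and resuspended in distilled water to OD600 0.6 (~10^8 cells/mL); incubated 1 min with photosensitizer in 96-well plates, irradiated with BlueV source (390–460 nm, 20 mW/cm²) to 5.3 J/cm²; CFU by Miles-Misra on Mueller-Hinton agar after 24 h at 37 °C; log reduction versus untreated control; ≥3 replicates.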

Escherichia coli [11] = assay: Photodynamic antibacterial activity against Escherichia coli ATCC 25922 assessed as CFU log reduction irradiated for 1.5 mins in presence of 0.85 J/cm2 and measured after 24 hrs; type: functional; conditions: ATCC 25922, light or radiation study, read-out: MBC99.9
Escherichia coli [12] = assay: Photodynamic antibacterial activity against Escherichia coli ATCC 25922 assessed as CFU log reduction at 10 uM irradiated for 5 to 25 mins in presence of LED light at 33.8 J/cm2 and measured after 24 hrs relative to control; type: functional
Outline: (§4)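 E. coli ATCC25922 grown overnight at 37 °C (175 rpm) in Todd-Hewitt broth + 0.3% yeast extract, diluted to A 0.05, grown 2 h (A600 0.3–0.45), pelleted and resuspended in DPBS; incubated with photosensitizer 5 or 25 min at 37 °C, illuminated with 435 nm LED array (9.4 mW/cm², 33.8 J/cm²) while shaken; serial dilutions plated, CFU counted after overnight 37 °C. Log reduction versus untreated, unilluminated control; ≥3 biological replicates; detection limit 10 CFU/mL.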

[13] = Half life of compound in water at 10 uM in presence of LED illumination at 9.4 mW/cm'2 by UV/VIS/NIR spectrometer; type: physicochemical; outline: as §1
Escherichia coli [14] = assay: Photodynamic antibacterial activity against Escherichia coli ATCC 25922 assessed as CFU log reduction at 10 uM irradiated for 2.5 mins in presence of 1.41 J/cm2 and measured after 24 hrs; type: functional
Escherichia coli [15] = assay: Photodynamic antibacterial activity against Escherichia coli ATCC 25922 assessed as CFU log reduction irradiated for 5 to 25 mins in presence of LED light at 33.8 J/cm2 and measured after 24 hrs; type: functional; conditions: ATCC 25922, light or radiation study, read-out: MBC99.9; outline: as §4
Escherichia coli [16] = assay: Photodynamic antibacterial activity against Escherichia coli ATCC 25922 assessed as reduction in bacterial burden at 50 uM complexed with PVP in presence of LED irradiation at LED light at 33.8 J/cm2; type: functional, organism-based
Escherichia coli [17] = assay: Photodynamic antibacterial activity against Escherichia coli ATCC 25922 assessed as CFU log reduction at 100 uM complexed with PVP in presence of LED irradiation at LED light at 33.8 J/cm2 relative to control; type: functional
[18] = Stability of compound in DMSO-d6 at 10 mM incubated up to 130 degC measured after > 10 mins by NMR method; type: physicochemical; conditions: 10000 µM
Outline: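 1H NMR at 10 mM heated stepwise from room temperature through 40–130 °C in 10 °C steps, then cooled back to room temperature; aggregation/stability judged from aromatic-region shifts; external TMS reference, 400 MHz.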

[19] = Aggregating behavior of compound at 1 to 2 mM by NMR analysis; type: physicochemical; conditions: 2000 µM
Outline: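 1H NMR in D2O at 20, 10, 5, 2 and 1 mM; aggregation judged from signal shifts and multiplet changes in the aromatic region (6.5–8 ppm), referenced to external TMS, 400 MHz.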

Structure (SMILES) | logD at 10 min, 50 µM [1] | degraded at 10 min, 10 µM [3] [%] | Activity [2] [%] | also measured
COc1cc(OCCN)ccc1/C=C/C(=O)CC(=O)/C=C/c1ccc(OCCN)cc1OC.Cl.Cl | -1.1 | < 10 | < 1 | 
Cl.Cl.Cl.Cl.Cl.Cl.NCCOc1cc(/C=C/C(=O)CC(=O)/C=C/c2cc(OCCN)c(OCCN)c(OCCN)c2)cc(OCCN)c1OCCN | < -2 | < 10 | < 1 | 
COc1cc(C=O)ccc1O [VANILLIN] |  |  |  | Drug metabolism [4]: Metabolite_Detected
COc1cc(/C=C/C(=O)CC(=O)/C=C/c2ccc(O)c(OC)c2)ccc1O [CURCUMIN] |  |  |  | Activity (Escherichia coli [16]): inactive; Activity (Escherichia coli [17]): 0.3 deltalog10CFU/ml
CC(C)=O [ACETONE] |  |  |  | Drug metabolism [4]: Metabolite_Detected

Now from value to molecule, other results behind:

logD at 10 min, 50 µM [1] | degraded at 10 min, 10 µM [3] [%] | Structure (SMILES) | Activity [2] [%] | also measured
-1.6 | < 10 | COc1cc(/C=C/C(=O)CC(=O)/C=C/c2ccc(OCCOCCN)c(OC)c2)ccc1OCCOCCN.Cl.Cl | < 1 | 
-0.9 | < 10 | Cl.Cl.NCCOc1ccc(/C=C/C(=O)CC(=O)/C=C/c2ccc(OCCN)cc2)cc1 | < 1 | 
-0.6 | < 10 | Cl.Cl.NCCCOc1ccc(/C=C/C(=O)CC(=O)/C=C/c2ccc(OCCCN)c(OCc3ccccc3)c2)cc1OCc1ccccc1 | < 1 | 
< -2 | < 10 | Cl.Cl.Cl.Cl.NCCOc1ccc(/C=C/C(=O)CC(=O)/C=C/c2ccc(OCCN)c(OCCN)c2)cc1OCCN | < 1 | Stability [5]: Stable; degraded at 0.5 h, 10 µM [6]: 20%; Activity [7]: Active; Activity (Escherichia coli [8]): 1 deltalog10CFU/ml; Stability [9]: Unstable; Activity (Escherichia coli [10]): Non-Toxic; log reduction (Staphylococcus aureus): 5.3 log10 CFU/mL; MBC (Escherichia coli [11]): 10 µM; Activity (Escherichia coli [12]): 5 deltalog10CFU/ml; half-life at 10 µM [13]: 1 h; Activity (Escherichia coli [14]): >5 deltalog10CFU/ml; MBC (Escherichia coli [15]): 5 µM
-0.8 | < 10 | Cc1cc(/C=C/C(=O)CC(=O)/C=C/c2ccc(OCCN)c(C)c2)ccc1OCCN.Cl.Cl | < 1 | Stability [18]: Stable
-1.2 | < 10 | COc1cc(/C=C/C(=O)CC(=O)/C=C/c2ccc(OCCN)c(OC)c2)ccc1OCCN.Cl.Cl | < 1 | Stability [5]: Stable; Activity (Escherichia coli [8]): 0.5 deltalog10CFU/ml; Stability [9]: Unstable; Activity (Escherichia coli [10]): Non-Toxic; log reduction (Staphylococcus aureus): 5.2 log10 CFU/mL; Activity [19]: Active
